The values below come from PubChem BioAssay.

Values without a mark were called inactive. Records with an inconclusive call do not appear. The source made the active and inactive calls.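 How the source made its calls, unless noted: active means viability increase at or above a cutoff of the median across tested compounds plus 3 SD (cut at about 8.5% in these data, passing the limit was not always enough); inconclusive means some gains above the cutoff, reason not given; inactive means the rest.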

The nature of assay [1]: S. cerevisiae growth inhibition in permissive medium (OD615), pilot counter-assay for S. cerevisiae lifespan shortening project, permissive growth control (AID 705;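 active means growth inhibition above 25% in both replicates, a cutoff set 3 SD above the mean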). Conditions: OD615, 24 h, at 10 µM, hits give high values. A digest of the protocol: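 System: engineered DeaD yeast; Medium: permissive raffinose/galactose medium; Compound dosing: 10 µM single dose, 0.25% DMSO; Incubation: 4 h cell pre-growth, 24 h exposure at 30 °C; Technique: OD at 615 nm; Evaluation: growth inhibition from lowered OD615 after 24 h.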

A short description of assay [2]: S. cerevisiae growth inhibition in restrictive medium, OD615, pilot screen, restrictive growth control, yeast lifespan reduction project (AID 706;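 active means growth inhibition above a set limit, 3 SD over mean compound inhibition, in both replicates, cut at about 43% in these data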;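 further: modified DeaD lifespan yeast strain shifted to restrictive glucose medium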). The following applies: OD615, 48 h, at 10 µM, hits give high values. In outline: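 Material: modified S. cerevisiae; buffer or medium: CSMM-D glucose medium; doses: one concentration, 10 µM final, 0.25% DMSO; incubation: 48 h compound exposure at 30 °C; detection: optical density at 615 nm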

Assay [3] in a line: doxorubicin toxicity protection in MRP-1 cells – H69AR cells, CellTiter-Glo, duplicate, MRP-1 activator project, pilot screen (AID 807).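 Further: compound pretreatment 18-22 h then 72 h combined with doxorubicin; 0% = doxorubicin alone and 100% = vehicle without doxorubicin.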 The following applies: H69AR viability with doxorubicin, CellTiter-Glo luminescence; at 10 µM; hits give high values. On the technique in general: ATP-based viability assays read luminescence as a measure of living cells.
Assay [4] is described as follows: viability of HCT116 without oncogenic beta-catenin – human colon tumor cells, pilot screen (AID 823;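 active means cell viability at or below a set limit in both duplicate runs, the limit being the all-compound median minus 4 SD, cut at about 23% in these data, passing the limit was not always enough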;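 further: 0% = wells killed by 20 µM Hyamine and 100% = untreated DMSO cell wells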). The following applies: HCT116 beta-catenin knockout viability, CellTiter-Glo, 60 h; at 10 µM; hits give low values.
Assay [5] can be described thus: RAM pathway blockade in budding yeast – dse1pr::URA3 reporter, 5-FOA selection, pilot screen (AID 869;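 active means inhibition over a set limit, the all-compound mean plus 3 SD, in both replicate runs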;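 further: 0% = DMSO wells with no growth and 100% = 10 µM 1-NA-PP1 with full growth; RAM network block rescues cells from 5-FOA so hits raise OD615 growth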). Conditions: S. cerevisiae dse1pr::URA3 5-FOA growth, OD615, 2 d; at 10 µM; hits give high values; strain carries analog-sensitive mutant Cbk1 kinase.
Assay [6] is described as follows: RAM signaling pathway blockade in yeast – S. cerevisiae, Pdr1DBD-CYC8 efflux-inhibited sensitized strain, primary screen (AID 1298;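 active means RAM network inhibition above 8.4% in each of two replicates, 3 SD over the compound average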;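 further: 0% = DMSO untreated cells without growth and 100% = 10 µM 1-NA-PP1 full growth; higher means more yeast growth rescued from 5-FOA killing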). Conditions: S. cerevisiae cbk1-as DSE1-URA3 strain, 5-FOA growth OD615, 2 d; at 50 µM; hits give high values.

The viability is a read-out of living cells in per cent, often relative to untreated cells. In general, inhibition refers to the drop in the measured response relative to a control, in per cent. For the compound `O=C(Cn1nnc(-c2ccccc2NC(=O)c2ccccc2F)n1)NCc1ccco1`, the growth inhibition in assay [1] was -7.91%; in assay [2], -7.09%. Also, in assay [3], the viability increase is -6.92%. Moreover, the viability in assay [4] was 73.9%. The inhibition in assay [5] is 1.39%. Besides, the RAM network inhibition in assay [6] is 4.52%.

Regarding `CCOC(=O)C1CCN(CCC(=O)Nc2cccc(Cl)c2C)CC1`, the growth inhibition was -11.2% in assay [1] and -0.95% in assay [2]. Further, the viability increase in assay [3] was -2.59%. Moreover, the viability in assay [4] is 94.6%. In addition, the inhibition in assay [5] was 1.46%. In addition, in assay [6], the RAM network inhibition is 2.35%.

On to `c1ccc(Nc2nc(N3CCCCC3)nc(N3CCNCC3)n2)cc1`, for which the figures for the growth inhibition in assay [1] and in assay [2] were -9.86% and -6.95%, respectively. For the same compound, the viability increase in assay [3] was -8.19%. Further, in assay [4], the viability is 3.71% (active). In assay [5], the inhibition was 0.98%. The RAM network inhibition in assay [6] was 3.63%.

With `Cc1nc2nc(SCC(=O)N3CCOCC3)nn2c(C)c1Cc1c(F)cccc1Cl`, the growth inhibition was -2.75% in assay [1] and 34% in assay [2]. Moreover, the viability increase in assay [3] was -6.91%. Further, the viability in assay [4] was 88.4%. In assay [5], the inhibition is 0.35%. Further, the RAM network inhibition in assay [6] is 3.17%.

Turning to `CC(=O)Nc1cc(OC(=O)c2ccco2)cc(OC(=O)c2ccco2)c1`, the growth inhibition in assay [1] was -22.3%; in assay [2], 3.33%. The viability increase in assay [3] is -2.27%. Further, the viability in assay [4] was 103%. In assay [5], the inhibition is 1.36%. In assay [6], the RAM network inhibition was 5.4%.

Regarding `COc1ccc(NC(=O)C(c2ccc(OC)cc2)N(C)C(=O)c2cnccn2)cc1` (stereo not drawn), the growth inhibition was 9.44% in assay [1] and 2.07% in assay [2]. For the same compound, the viability increase in assay [3] was -2.29%. For the same compound, the viability in assay [4] is 101%. In addition, in assay [5], the inhibition was 2.52%. Further, the RAM network inhibition in assay [6] is 1.4%.

Take `CCOC(=O)N1CCN(c2nc(SC)nc3sc4c(c23)CC(C)(C)OC4)CC1`: the growth inhibition in assay [1] was 2.38%; in assay [2], -0.985%. Further, in assay [3], the viability increase was -5.82%. Besides, the viability in assay [4] was 87.5%. Besides, in assay [5], the inhibition was 0.54%. Besides, in assay [6], the RAM network inhibition was 9.5%.

In the case of `CC(=O)NCC(=O)N(c1c(C)n(C)n(-c2ccccc2)c1=O)C1(C(=O)NC2CCCC2)CCCCC1`, the growth inhibition in assay [1] is 10%; in assay [2], -0.075%. Further, the viability increase in assay [3] is -0.84%. Moreover, the viability in assay [4] was 97.2%. Besides, the inhibition in assay [5] is 1.13%. In assay [6], the RAM network inhibition was -0.72%.

Regarding `CCN(CC)S(=O)(=O)c1cc(Br)ccc1OC`, the growth inhibition in assay [1] is 9.34%; in assay [2], -11.1%. Also, the viability increase in assay [3] was -4.03%. Moreover, the viability in assay [4] is 94.8%. For the same compound, the inhibition in assay [5] is 0.72%. Also, the RAM network inhibition in assay [6] was 1.97%.

`CS(=O)(=O)c1nc(-c2cccs2)cc(C(F)(F)F)n1`: the growth inhibition in assay [1] was -22.6%; in assay [2], 1.86%. In assay [3], the viability increase is -8.04%. Besides, the viability in assay [4] is 53.4%. In addition, the inhibition in assay [5] is 2.05%. Also, the RAM network inhibition in assay [6] is -0.11%.

For `CC(=O)c1cccc(NC(=O)N2CCCC2C(=O)Nc2c(C)cccc2C)c1` (stereo not drawn), the growth inhibition in assay [1] is -22.1%; in assay [2], -1.14%. Moreover, in assay [3], the viability increase is -2.28%. In addition, the viability in assay [4] is 94.1%. Besides, the inhibition in assay [5] was 1.62%. The RAM network inhibition in assay [6] is 3.69%.

As to `O=C(Nc1ccc(Br)cc1Cl)c1cnccn1`, the figures for the growth inhibition in assay [1] and in assay [2] were 1.88% and -0.415%, respectively. For the same compound, the viability increase in assay [3] was -0.71%. Moreover, in assay [4], the viability was 84.1%. Further, in assay [5], the inhibition is 1.97%. Besides, in assay [6], the RAM network inhibition was 2.32%.

In the case of `CCSc1nnc(NC(=O)C2CC=CCC2C(=O)O)s1` (stereo not drawn), the growth inhibition in assay [1] was -17.7%; in assay [2], -7.56%. Further, the viability increase in assay [3] was -0.57%. Besides, the viability in assay [4] was 103%. In assay [5], the inhibition was 0.665%. Also, the RAM network inhibition in assay [6] was 4%.

Consider `CC(=O)NCCN=Cc1sc2ccccc2c1O`, for which the growth inhibition in assay [1] is -8.43%; in assay [2], -2.56%. The viability increase in assay [3] is -2.42%. In addition, in assay [4], the viability is 92.6%. The inhibition in assay [5] was -0.315%. Moreover, the RAM network inhibition in assay [6] is -0.37%.

`CCSc1oc(-c2ccco2)nc1S(=O)(=O)c1ccc(F)cc1`: the growth inhibition in assay [1] was -15.7%; in assay [2], -4.69%. Besides, the viability increase in assay [3] was -3.11%. In addition, the viability in assay [4] is 79%. Besides, in assay [5], the inhibition was 0.335%. In assay [6], the RAM network inhibition is 5.09%.

Take `Cc1ccc2nc(NC3=NCN(Cc4ccco4)CN3)nc(C)c2c1`: the growth inhibition was -1.68% in assay [1] and -0.67% in assay [2]. The viability increase in assay [3] was -7.05%. The viability in assay [4] was 27.2%. Also, the inhibition in assay [5] was -0.585%. For the same compound, the RAM network inhibition in assay [6] is -1.94%.

For `COc1ccc(NC(=O)C2CCC(C)(C(=O)O)C2(C)C)cc1` (stereo not drawn), the values for the growth inhibition in assay [1] and in assay [2] were 1% and 3.7%, respectively. In addition, in assay [3], the viability increase was -0.59%. For the same compound, the viability in assay [4] is 96%. Further, the inhibition in assay [5] is 1.27%. In assay [6], the RAM network inhibition is 3.75%.

For the compound `CCCn1cc(S(=O)(=O)CC(=O)Nc2ccc(OCC)cc2)c2ccccc21`, the results for the growth inhibition in assay [1] and in assay [2] were 1.42% and 3.91%, respectively. Also, the viability increase in assay [3] was -4.37%. In addition, the viability in assay [4] is 84.7%. In addition, the inhibition in assay [5] was 1.41%. Besides, in assay [6], the RAM network inhibition is 6.49%.
